High-throughput results deposited in PubChem by several laboratories.
DAX1 inh-1: inhibits human nuclear receptor DAX1; AID 504766; HEK293 Gal4-DAX1 luciferase reporter, luminescence; hit rate 0.99% among 340,000; inhibition, % at 6.75 µM; P51843;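 active = inhibition above the mean over all tested compounds plus 3 SD, cut at about 4.2% in these data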;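 also: inhibition shows as a rise in luminescence from relieved DAX1 repression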
Target sequence (P51843 207-470 limits assumed): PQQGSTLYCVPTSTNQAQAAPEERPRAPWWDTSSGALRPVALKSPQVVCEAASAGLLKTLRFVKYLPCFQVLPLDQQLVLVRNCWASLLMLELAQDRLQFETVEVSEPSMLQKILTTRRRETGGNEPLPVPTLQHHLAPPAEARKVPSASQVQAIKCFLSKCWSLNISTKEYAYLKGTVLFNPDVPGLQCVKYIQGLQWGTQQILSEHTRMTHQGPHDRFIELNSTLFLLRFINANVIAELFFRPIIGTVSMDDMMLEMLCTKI
DAX1 inh-2: inhibitors of DAX1 repression of SF-1 activated StAR promoter | hit rate 1.1% among 370,000 | inhibition, % at 6.8 µM | HEK293T StAR-luciferase reporter, SF-1/DAX-1 repression relief;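 active = inhibition above the mean over all tested compounds plus 3 SD, cut at about 3.6% in these data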;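 also: higher inhibition means more luminescence from relief of DAX-1 repression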
JMJD2C inh: human JMJD2C demethylase inhibition | GST-JMJD2C(1-420) H3K9me3 demethylation, DELFIA europium | inhibition, % at 2.35 µM | hit rate 0.069% among 330,000 | AID 2099;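 active = more than half of a compound's replicate wells show inhibition beyond 50%, single wells judged on their own value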;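 also: signal counts dimethyl H3K9 product captured on neutravidin plate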
SMARCA2 activ: increases SMARCA2 function in MMTV reporter cells. activation, % at 9.1 µM. MG213 cells, MMTV-luciferase reporter, dexamethasone, overnight. hit rate 1% among 370,000. AID 652017; in the data active = activation above about 7.8%
NR2E3 ag-1: activates human photoreceptor nuclear receptor NR2E3; GST-NR2E3/biotin-RetCOR TR-FRET, 1536-well; inhibition of corepressor binding, % at 4.78 µM; hit rate 0.12% among 320,000; AID 2300;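 active = percent inhibition above the cutoff of mean plus 3 SD of all tested compounds, set per screening campaign, cut at about 20% in these data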
Target sequence (Q9Y5X4 whole entry, looked up): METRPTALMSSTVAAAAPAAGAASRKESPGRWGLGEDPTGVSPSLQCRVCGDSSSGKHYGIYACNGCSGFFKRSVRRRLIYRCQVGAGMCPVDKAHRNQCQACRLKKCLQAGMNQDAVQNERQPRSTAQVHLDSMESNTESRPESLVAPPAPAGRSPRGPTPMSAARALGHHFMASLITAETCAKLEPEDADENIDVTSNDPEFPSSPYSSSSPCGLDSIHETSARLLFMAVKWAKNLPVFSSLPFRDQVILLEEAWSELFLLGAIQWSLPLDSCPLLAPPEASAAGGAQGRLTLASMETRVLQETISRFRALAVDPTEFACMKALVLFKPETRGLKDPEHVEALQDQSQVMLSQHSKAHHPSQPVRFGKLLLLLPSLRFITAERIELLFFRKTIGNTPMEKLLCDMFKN
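Material: NR2E3–RetCOR corepressor complex / Incubation: Compound–protein incubation for 5 h at 4 °C / Dosing: compound at 4.8 µM, single dose / Detection: time-resolved FRET / Benchmarks: high control biotin, low control 0.6% DMSO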
NR2E3 ag-2: activates human NR2E3 receptor | CHO-S Gal4-NCOR/VP16-NR2E3 two-hybrid, luciferase | hit rate 0.35% among 360,000 | inhibition of corepressor binding, % at 3.98 µM | Q9Y5X4;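 active = inhibition above the mean of all tested compounds plus 3 SD, cut at about 70% in these data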;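 also: higher means lower luciferase signal from less NR2E3 corepressor binding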
NR2E3 ag confirm: NR2E3 agonism confirmed in two-hybrid assay; shares compounds with NR2E3 ag-2; CHO-S mammalian two-hybrid NR2E3-NCOR, luciferase luminescence; inhibition, % at 3.98 µM; hit rate 51% among 2,300; AID 624378;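 active = average inhibition above a cutoff equal to the mean inhibition of all tested compounds plus one SD, cut at about 70% in these data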
GAL4-VP16 luc: counter-screen for NR2E3 agonists: GAL4-VP16 reporter inhibitors | shares compounds with NR2E3 ag-2 | CHO-S GAL4-VP16 luciferase reporter, luminescence | inhibition, % at 3.98 µM | hit rate 29% among 2,300 | AID 624379;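 active = mean inhibition above a cutoff equal to the average over all tested compounds plus one standard deviation, cut at about 70% in these data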;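 also: luciferase from a UAS reporter driven by GAL4-VP16 transactivation; higher means less reporter light so more repression of VP16 activity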
Large screens that a line does not name were inactive (follow-up assays come after a bar, where shown). Most compounds without a hit are left out; they make up all but 3.2% or so of the library.

CC(=O)OCC(=O)Nc1ccc([N+](=O)[O-])cc1Cl	none
CSc1ccccc1C(=O)Nc1nc2ccccc2c(=O)[nH]1	none
C=CCN1C(=O)[C@@H](CC(=O)N2CCC(c3ccccc3)CC2)[C@]2(C(=O)OC)CCCCC=C12	none (no result: DAX1 inh-1, JMJD2C inh, NR2E3 ag-1, NR2E3 ag-2)
C=CCN1C(=O)[C@H](CC(=O)NCc2cccc3ccccc23)[C@@]2(C(=O)OCC)CCCC=C12	none (no result: DAX1 inh-1, JMJD2C inh, NR2E3 ag-1, NR2E3 ag-2)
O=C(Nc1ccc(OCC(F)(F)C(F)F)c(C(F)(F)F)c1)c1ccc(Cl)cc1	NR2E3 ag-2 90 | NR2E3 ag confirm inactive | GAL4-VP16 luc inactive
CC(=O)N1c2ccc(S(=O)(=O)N3CCC(C(=O)N4CCN(c5cc(Cl)ccc5C)CC4)CC3)cc2CC1C (stereo not given)	NR2E3 ag-2 87 | NR2E3 ag confirm 90 | GAL4-VP16 luc 78
Cc1ccc(C2C(/C=C3/SC(=S)NC3=O)=C(c3cccs3)Oc3ccccc32)cc1 (stereo not given)	NR2E3 ag-2 74 | NR2E3 ag confirm 87 | GAL4-VP16 luc inactive
O=C(Nc1ccc(Br)c2ccccc12)c1ccc2ccccc2c1O	NR2E3 ag-1 38, NR2E3 ag-2 107 | NR2E3 ag confirm 99 | GAL4-VP16 luc 79
CCN(CC)C(=O)CC[C@H]1CC[C@]2(CCCN(S(C)(=O)=O)C2)O1	none (no result: DAX1 inh-1, JMJD2C inh, NR2E3 ag-1, NR2E3 ag-2)
CC1(c2nnnn2-c2ccc3c(c2)OCCO3)CSCC(=O)N1CCc1c[nH]c2ccccc12 (stereo not given)	none (no result: DAX1 inh-1, JMJD2C inh, NR2E3 ag-1, NR2E3 ag-2)
O=C(Nc1ccccc1F)C1CCN(C(=O)Cc2ccccc2)CC1	none
Cc1ccc(Nc2nnc(SCC3CCCCO3)s2)cc1 (stereo not given)	none
COc1ccccc1C=Cc1ccnc2ccccc12	none (no result: JMJD2C inh, NR2E3 ag-1)
COc1cccc(Cn2nnc(C(=O)Nc3cc(C)ccc3OC)c2N)c1	none (no result: DAX1 inh-2, SMARCA2 activ) | NR2E3 ag confirm inactive | GAL4-VP16 luc inactive
CC(=O)N1CCCc2cc(S(=O)(=O)N3CCCC(C(=O)N4CCN(c5cc(C)ccc5C)CC4)C3)ccc21 (stereo not given)	NR2E3 ag-2 98 | NR2E3 ag confirm 91 | GAL4-VP16 luc 79
CN(C)c1ccc(C=Cc2ccnc3ccccc23)cc1N	none (no result: DAX1 inh-1, JMJD2C inh, NR2E3 ag-1) | NR2E3 ag confirm inactive | GAL4-VP16 luc inactive
COc1ccc(S[C@]2(C(=O)N(C)C)CC(=O)N(C(=O)C3CC3)[C@@H]2c2ccc(OC)cc2)cc1	none (no result: DAX1 inh-1, JMJD2C inh, NR2E3 ag-1, NR2E3 ag-2)
CCn1c(=S)[nH]c2c(c1=O)C(C)(C)Cc1ccccc1-2	none (no result: NR2E3 ag-1)
O=C(CN1C(=O)NC2(CCCC2)C1=O)Nc1cc(S(=O)(=O)N2CCCCC2)ccc1Cl	none (no result: NR2E3 ag-1)
O=C1c2ccccc2C(=O)c2[nH]c(=O)[nH]c21	none | NR2E3 ag confirm 75 | GAL4-VP16 luc inactive
COC(=O)[C@]12CCCCC=C1N(Cc1ccc(OC)cc1)C(=O)[C@@H]2CC(=O)N1CCC(c2ccccc2)CC1	none (no result: DAX1 inh-1, JMJD2C inh, NR2E3 ag-1, NR2E3 ag-2)
CC(C)c1ccc(/C=C(\c2nc3ccccc3[nH]2)S(=O)(=O)c2ccccc2)cc1	NR2E3 ag-2 100 | NR2E3 ag confirm 97 | GAL4-VP16 luc inactive
CC(C)(C)C(=O)NC(=S)NCCc1ccccc1	none
COc1cc(CN(C)c2ncnc3sccc23)ccc1OC(F)F	NR2E3 ag-2 84 | NR2E3 ag confirm 74 | GAL4-VP16 luc inactive
O=C(Nc1ccc2c(c1)OCCO2)NC1(C(F)(F)F)Oc2ccccc2O1	none | NR2E3 ag confirm inactive | GAL4-VP16 luc inactive
Cc1ccc(Cl)cc1NS(=O)(=O)c1ccccc1	none (no result: JMJD2C inh, NR2E3 ag-1)
Cc1ccc(NS(=O)(=O)c2ccc(C3CCCCC3)cc2)cc1	NR2E3 ag-2 77 | NR2E3 ag confirm 94 | GAL4-VP16 luc inactive
Cc1cn([C@@H](CCCCNC(=O)OC(C)(C)C)C(=O)NCCCCCCCCCCC(=O)N2CCN(C(=O)OC(C)(C)C)CC2)nn1	none (no result: DAX1 inh-2, SMARCA2 activ) | NR2E3 ag confirm 74 | GAL4-VP16 luc inactive
Cc1ccc(S(=O)(=O)N2C[C@H]3N(C(=O)OC(C)C)N(C(=O)OC(C)C)C[C@H](OC(=O)NCC4CCCCC4)[C@@]3(O)C2)cc1	none (no result: DAX1 inh-2, JMJD2C inh, SMARCA2 activ, NR2E3 ag-1) | NR2E3 ag confirm 70 | GAL4-VP16 luc inactive
N#Cc1ccc(OC[C@@H](O)CN2CCC(C(O)(c3ccccc3)c3ccccc3)CC2)cc1	none (no result: DAX1 inh-1, JMJD2C inh, NR2E3 ag-1, NR2E3 ag-2)
CNC(=S)NN=C(C)c1ccc(OC)cc1O	NR2E3 ag-2 72 (no result: JMJD2C inh, NR2E3 ag-1) | NR2E3 ag confirm inactive | GAL4-VP16 luc inactive
C(=NN1CCCCCC1)c1ccc2ccccc2n1	NR2E3 ag-2 95 (no result: JMJD2C inh, NR2E3 ag-1) | NR2E3 ag confirm 86 | GAL4-VP16 luc inactive
O=C(C1CCCN(S(=O)(=O)c2cccc3ccccc23)C1)N1CCN(Cc2ccccc2)CC1 (stereo not given)	none (no result: DAX1 inh-1, JMJD2C inh, NR2E3 ag-1, NR2E3 ag-2)
CN(c1ccccc1)c1ccc(/C=C(/CCC(=O)O)c2nc3ccccc3s2)cc1[N+](=O)[O-]	none (no result: JMJD2C inh, NR2E3 ag-1) | NR2E3 ag confirm inactive | GAL4-VP16 luc inactive
CCC1=C(CC2NCCc3ccccc32)CC2c3cc(OC)c(OC)cc3CCN2C1 (stereo not given)	NR2E3 ag-2 97 (no result: JMJD2C inh, NR2E3 ag-1) | NR2E3 ag confirm 90 | GAL4-VP16 luc 87
COc1cccc(C(=O)Nc2nnc(S(=O)(=O)N(C)Cc3ccc(F)cc3)s2)c1	none | NR2E3 ag confirm inactive | GAL4-VP16 luc inactive
CN(C)c1ccc(NC(=O)c2cccc(C(=O)Nc3ccc(N(C)C)cc3)n2)cc1	none (no result: JMJD2C inh)
Nc1ccc(Oc2ccccc2-c2ccccc2)cc1	none | NR2E3 ag confirm inactive | GAL4-VP16 luc inactive
CCOc1cc(CNc2ccc3c(c2)OCCO3)cc(Br)c1OCC	none | NR2E3 ag confirm inactive | GAL4-VP16 luc inactive
Nc1ccc2c(c1)C(=NO)c1ccccc1-2	none (no result: JMJD2C inh, NR2E3 ag-1)
OC1(c2cccc(C(F)(F)F)c2)CCN(c2ncnc3c2[nH]c2ccc(F)cc23)CC1	NR2E3 ag-2 71 (no result: JMJD2C inh, NR2E3 ag-1) | NR2E3 ag confirm 91 | GAL4-VP16 luc inactive
COc1ccc(-c2nc(SC(C)C(=O)c3c(N)n(C)c(=O)n(C)c3=O)n[nH]2)cc1 (stereo not given)	none
CCOc1ccc(-n2c(COc3ccccc3)nnc2SCc2nc3ccccc3[nH]2)cc1	none (no result: DAX1 inh-1, JMJD2C inh, NR2E3 ag-1, NR2E3 ag-2)
COC(=O)[C@]12C[C@H](CC(=O)NCc3cccc4ccccc34)C(=O)N(CCc3ccc(OC)c(OC)c3)C1=C[C@H](C(C)C)O[C@@H]2C1CC1	none (no result: DAX1 inh-1, JMJD2C inh, NR2E3 ag-1, NR2E3 ag-2)
Cc1ccc(C2CCC3(CCC(=O)N3CCOC(=O)Nc3ccc(Br)cc3)CC2)cc1 (stereo not given)	none (no result: DAX1 inh-1, JMJD2C inh, NR2E3 ag-1, NR2E3 ag-2)
